According to ChEMBL document CHEMBL4229377, “Design, synthesis and bioevaluation of 1,2,3,9-tetrahydropyrrolo[2,1-b]quinazoline-1-carboxylic acid derivatives as potent neuroprotective agents” (Eur J Med Chem, 2018):
Active and inactive are the calls of the source. No cut-off for these calls is given here.

What was measured:
[1] = system: SH-SY5Y; experiment: Neuroprotective activity against NMDA-induced cell damage in human SH-SY5Y cells assessed as cell viability at 10 uM preincubated for 6 hrs followed by NMDA addition and measured after 30 mins by MTT assay (reference value: 58.7 +/- 2.3%); type: functional; details: read-out: Activity
[2] = system: SH-SY5Y; experiment: Neuroprotective activity against NMDA-induced cell damage in human SH-SY5Y cells assessed as cell viability at 100 uM preincubated for 6 hrs followed by NMDA addition and measured after 30 mins by MTT assay (reference value: 58.7 +/- 2.3%)
[3] = system: SH-SY5Y; experiment: Neuroprotective activity against NMDA-induced cell damage in human SH-SY5Y cells assessed as cell viability at 0.1 uM preincubated for 6 hrs followed by NMDA addition and measured after 30 mins by MTT assay (reference value: 58.7 +/- 2.3%); type: functional; details: read-out: Activity
[4] = system: SH-SY5Y; experiment: Neuroprotective activity against NMDA-induced cell damage in human SH-SY5Y cells assessed as cell viability at 1 uM preincubated for 6 hrs followed by NMDA addition and measured after 30 mins by MTT assay (reference value: 58.7 +/- 2.3%); type: functional; details: read-out: Activity
[5] = Half life in human liver microsomes at 10 uM preincubated for 10 mins followed by NADPH addition and measured up to 60 mins; type: ADME, microsome
Method in brief: (§1)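 Human liver microsomes were incubated for 60 min with an NADPH regenerating system to derive T1/2 and CL (µL/min/mg). A no-cofactor sample, with buffer replacing NADPH, was run alongside over 60 min to give % parent remaining.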

[6] = Clearance in human liver microsomes at 10 uM preincubated for 10 mins followed by NADPH addition and measured up to 60 mins; type: ADME, microsome; details: read-out: CLH; method in brief: as §1
[7] = Metabolic stability in human liver microsomes assessed as parent compound remaining at 10 uM after 60 mins in absence of NADPH; type: ADME, microsome; details: read-out: Stability; method in brief: as §1
[8] = target: Glutamate receptor ionotropic, NMDA 2B (Homo sapiens) (UniProt Q13224); experiment: Antagonist activity at NR2B NMDA receptor in human SH-SY5Y cells assessed as inhibition of NMDA-induced decrease in ERK1/2 phosphorylation at 0.1 to 10 uM preincubated for 6 hrs followed by NMDA addition and measured after 30 mins by Western blot analysis; type: cell-based
Method in brief: (§2)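 SH-SY5Y lysates were analysed by Western blot for NR2B expression and for p-ERK1/2 relative to total ERK. Data are means ± S.E.M., n = 3, compared against control and NMDA-treated groups.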

[9] = target: Glutamate receptor ionotropic, NMDA 2B (Homo sapiens) (UniProt Q13224); experiment: Antagonist activity at NR2B NMDA receptor in human SH-SY5Y cells assessed as inhibition of NMDA-induced intracellular Ca2+ influx at 10 uM incubated for 3 hrs prior to fluo-3AM dye addition for 30 mins followed by NMDA addition and measured every 5 secs by laser scanning confocal microscopic analysis; type: cell-based
Method in brief: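 SH-SY5Y cells were loaded with fluo-3 AM, and cytoplasmic Ca²⁺ was followed as green fluorescence by laser scanning confocal microscopy over time. NMDA was added at 2 mM final to cells with or without compound pretreatment; n = 9 cells per group.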

[10] = system: SH-SY5Y; experiment: Down regulation of NMDA-induced NR2B level in human SH-SY5Y cells at 0.1 to 10 uM preincubated for 6 hrs followed by NMDA addition and measured after 30 mins by Western blot analysis; type: functional, cell-based; method in brief: as §2

Sequence of Glutamate receptor ionotropic, NMDA 2B (Homo sapiens) (Q13224 27-1484 limits assumed): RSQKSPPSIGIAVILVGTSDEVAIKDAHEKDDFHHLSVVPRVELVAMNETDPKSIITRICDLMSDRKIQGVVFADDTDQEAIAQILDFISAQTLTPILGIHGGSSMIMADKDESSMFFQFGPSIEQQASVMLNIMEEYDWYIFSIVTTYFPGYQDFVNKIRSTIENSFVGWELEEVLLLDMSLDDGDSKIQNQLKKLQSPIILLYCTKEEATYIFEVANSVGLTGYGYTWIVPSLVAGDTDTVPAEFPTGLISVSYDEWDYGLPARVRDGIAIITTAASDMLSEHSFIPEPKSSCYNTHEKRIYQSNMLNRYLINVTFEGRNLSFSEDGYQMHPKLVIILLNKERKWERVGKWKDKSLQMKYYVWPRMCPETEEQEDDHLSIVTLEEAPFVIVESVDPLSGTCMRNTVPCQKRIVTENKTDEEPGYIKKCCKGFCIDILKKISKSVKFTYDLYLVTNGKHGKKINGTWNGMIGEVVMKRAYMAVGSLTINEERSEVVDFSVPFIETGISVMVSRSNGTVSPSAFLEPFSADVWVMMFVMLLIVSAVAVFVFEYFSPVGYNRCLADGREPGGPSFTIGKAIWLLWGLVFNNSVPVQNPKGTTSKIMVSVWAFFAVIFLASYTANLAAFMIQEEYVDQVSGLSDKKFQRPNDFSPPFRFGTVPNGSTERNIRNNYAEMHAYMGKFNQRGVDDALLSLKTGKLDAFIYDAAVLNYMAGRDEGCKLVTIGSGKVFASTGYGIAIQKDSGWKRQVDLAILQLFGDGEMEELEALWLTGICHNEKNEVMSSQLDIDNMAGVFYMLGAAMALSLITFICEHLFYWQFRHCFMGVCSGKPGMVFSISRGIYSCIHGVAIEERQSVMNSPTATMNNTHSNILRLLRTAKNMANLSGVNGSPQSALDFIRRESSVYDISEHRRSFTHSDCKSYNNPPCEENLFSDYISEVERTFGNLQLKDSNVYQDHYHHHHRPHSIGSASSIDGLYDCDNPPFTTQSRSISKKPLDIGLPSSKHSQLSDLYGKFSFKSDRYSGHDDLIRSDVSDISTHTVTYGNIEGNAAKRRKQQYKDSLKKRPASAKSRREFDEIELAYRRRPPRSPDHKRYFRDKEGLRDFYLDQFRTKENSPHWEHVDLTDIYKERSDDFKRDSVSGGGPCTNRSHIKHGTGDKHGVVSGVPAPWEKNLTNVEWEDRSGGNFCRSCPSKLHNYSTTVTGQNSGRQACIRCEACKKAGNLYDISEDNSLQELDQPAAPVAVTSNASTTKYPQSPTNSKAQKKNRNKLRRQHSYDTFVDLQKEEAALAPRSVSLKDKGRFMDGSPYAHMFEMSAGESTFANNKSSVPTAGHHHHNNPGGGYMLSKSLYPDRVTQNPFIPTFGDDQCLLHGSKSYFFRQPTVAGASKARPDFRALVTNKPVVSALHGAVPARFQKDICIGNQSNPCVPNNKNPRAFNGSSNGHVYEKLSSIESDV

Row | half-life at 10 µM [5] [min] | microsomal CLint at 10 µM [6] [µL/min/mg] | remaining at 1 h, 10 µM [7] [%] | inhibition [8] | inhibition [9] | Structure (SMILES) | viability at 10 µM [1] [%] | Activity [2] [%] | viability at 0.1 µM [3] [%] | viability at 1 µM [4] [%] | Activity [10]
1 |  |  |  |  |  | O=C(Nc1ccc(O)cc1)[C@H]1CCC2=Nc3ccccc3CN21 | 69.6 | 73.3 | 65.6 | 67.2 | 
2 |  |  |  |  |  | O=C(NCCc1ccc(O)cc1)[C@@H]1CCC2=Nc3ccccc3CN21 | 81.4 | 67.8 | 67.7 | 78.1 | 
3 |  |  |  |  |  | O=C(NCCc1c[nH]c2ccccc12)[C@@H]1CCC2=Nc3ccccc3CN21 | 80.9 | 78.2 | 66.2 | 72 | 
4 |  |  |  |  |  | O=C(Nc1ccc(O)cc1)[C@@H]1CCC2=Nc3ccc(Br)cc3CN21 | 68 | 68.4 | 62.9 | 66.2 | 
5 |  |  |  |  |  | O=C(Nc1ccccc1)[C@@H]1CCC2=Nc3ccccc3CN21 | 60.4 | 54.6 | 68.7 | 71.4 | 
6 |  |  |  |  |  | O=C(OCc1ccccc1)[C@@H]1CCC2=Nc3ccccc3CN21 | 66.1 | 57.4 | 61 | 65.5 | 
7 |  |  |  |  |  | O=C(Nc1ccc(O)cc1)[C@@H]1CCC2=Nc3ccccc3CN21 | 70.1 | 70.9 | 67.7 | 68.3 | 
8 |  |  |  |  |  | O=C(NCc1ccc(O)cc1)[C@@H]1CCC2=Nc3ccc(Br)cc3CN21 | 76 | 60 | 69 | 73.5 | 
9 |  |  |  |  |  | O=C(NCc1ccc(O)cc1)[C@@H]1CCC2=Nc3ccccc3CN21 | 73.8 | 70.3 | 67.6 | 72 | 
10 |  |  |  |  |  | O=C(NCc1ccccc1)[C@@H]1CCC2=Nc3ccccc3CN21 | 70.5 | 64.4 | 68.4 | 71.6 | 
11 |  |  |  |  |  | COc1ccc(CCNC(=O)[C@@H]2CCC3=Nc4ccccc4CN32)cc1 | 75.1 | 60 | 73 | 81 | 
12 | 12.8 | 109 | 87.3 |  |  | C[C@@H]([C@@H](O)c1ccc(O)cc1)N1CCC(Cc2ccccc2)CC1 [(S)-IFENPRODIL] | 79.5 | 65.1 | 71 | 72.7 | 
13 |  |  |  |  |  | O=C(NCCc1ccc(O)cc1)[C@H]1CCC2=Nc3ccc(Br)cc3CN21 | 78.2 | 81.5 | 67.8 | 74.5 | 
14 |  |  |  |  |  | COc1ccc(CNC(=O)[C@@H]2CCC3=Nc4ccc(Br)cc4CN32)cc1 | 74.3 | 55.3 | 60.4 | 68.8 | 
15 |  |  |  |  |  | COc1ccc(CNC(=O)[C@@H]2CCC3=Nc4ccccc4CN32)cc1 | 74.1 | 64.4 | 68.1 | 71.8 | 
16 |  |  |  |  |  | O=C(NCCCc1ccccc1)[C@H]1CCC2=Nc3ccc(Br)cc3CN21 | 65.4 | 44.1 | 58.1 | 72.1 | 
17 | 29.9 | 46.3 | 99.3 | Active | Active | O=C(NCCc1ccc(O)cc1)[C@@H]1CCC2=Nc3ccc(Br)cc3CN21 | 84.4 | 78.6 | 75.8 | 80 | Active
18 |  |  |  |  |  | O=C(NCCc1ccc(F)cc1)[C@@H]1CCC2=Nc3ccccc3CN21 | 68.1 | 33.5 | 71.4 | 75.4 | 
19 |  |  |  |  |  | COc1ccc(NC(=O)[C@@H]2CCC3=Nc4ccccc4CN32)cc1 | 66.4 | 48.4 | 64.7 | 72.7 | 

Row | half-life at 10 µM [5] [min] | microsomal CLint at 10 µM [6] [µL/min/mg] | remaining at 1 h, 10 µM [7] [%] | inhibition [8] | inhibition [9] | Structure (SMILES) | viability at 10 µM [1] [%] | Activity [2] [%] | viability at 0.1 µM [3] [%] | viability at 1 µM [4] [%] | Activity [10]
20 |  |  |  |  |  | O=C(NCCc1ccccc1)[C@@H]1CCC2=Nc3ccccc3CN21 | 80 | 57.5 | 73.7 | 77.6 | 
21 |  |  |  |  |  | N=C(NCc1ccc(O)cc1)[C@@H]1CCC2=Nc3ccccc3CN21 | 70.2 | 64.3 | 61.6 | 69.2 | 
22 |  |  |  |  |  | O=C(NCCCc1ccccc1)[C@@H]1CCC2=Nc3ccccc3CN21 | 63.4 | 30.3 | 67.2 | 71.2 | 
23 |  |  |  |  |  | O=C(NCc1ccc(O)cc1)[C@H]1CCC2=Nc3ccccc3CN21 | 64.2 | 60.9 | 65.2 | 68 | 
24 |  |  |  |  |  | O=C(Nc1ccc(O)cc1)[C@H]1CCC2=Nc3ccc(Br)cc3CN21 | 68.3 | 66 | 61.7 | 71.3 | 
25 | 1.2 | 1180 | 3.2 |  |  | COc1ccc(COC(=O)[C@@H]2CCC3=Nc4ccccc4CN32)cc1 | 65.3 | 63.6 | 61.4 | 64.1 | 
26 |  |  |  |  |  | Cc1ccc(CNC(=O)[C@@H]2CCC3=Nc4ccccc4CN32)cc1 | 72.5 | 54.5 | 66.2 | 73.4 | 
27 |  |  |  |  |  | O=C(NCc1ccc(F)cc1)[C@H]1CCC2=Nc3ccccc3CN21 | 72.9 | 63.9 | 71.1 | 74.7 | 
28 |  |  |  |  |  | O=C(NCCc1ccc(O)cc1)[C@H]1CCC2=Nc3ccccc3CN21 | 70.5 | 68 | 65.2 | 80.7 | 
29 |  |  |  |  |  | O=C(NCCCc1ccccc1)[C@@H]1CCC2=Nc3ccc(Br)cc3CN21 | 66.1 | 42.2 | 69.1 | 76.6 | 
30 |  |  |  |  |  | COc1ccc(CNC(=N)[C@@H]2CCC3=Nc4ccccc4CN32)cc1 | 66.1 | 56.9 | 64.8 | 65.8 | 
31 |  |  |  |  |  | O=C(NCc1ccc(O)cc1)[C@H]1CCC2=Nc3ccc(Br)cc3CN21 | 67.4 | 56.9 | 75 | 78 | 
32 |  |  |  |  |  | O=C(NCCCc1ccccc1)[C@H]1CCC2=Nc3ccccc3CN21 | 70.2 | 42 | 62.2 | 71.6 | 
33 |  |  |  |  |  | O=C(NCc1ccc(F)cc1)[C@@H]1CCC2=Nc3ccc(Br)cc3CN21 | 70.4 | 60.1 | 64.8 | 70.4 | 
34 |  |  |  |  |  | O=C(NCc1ccc(F)cc1)[C@@H]1CCC2=Nc3ccccc3CN21 | 78.9 | 63.2 | 67.1 | 72.6 | 
35 |  |  |  |  |  | N=C(NCc1ccccc1)[C@@H]1CCC2=Nc3ccccc3CN21 | 68.8 | 66.4 | 61.6 | 68.6 | 
36 |  |  |  |  |  | COc1ccc(CNC(=O)[C@H]2CCC3=Nc4ccccc4CN32)cc1 | 76.2 | 58.4 | 66.6 | 70.7 | 
37 |  |  |  |  |  | O=C(N[C@H](CO)Cc1ccccc1)[C@@H]1CCC2=Nc3ccccc3CN21 | 79.6 | 72.4 | 67.1 | 82.6 | 
